ABHD4 inh: inhibitors of mouse ABHD4 | purified mABHD4, FP-Rh probe fluorescence polarization | AID 720543 | Q8VD66 | inhibition, % at 8.92 µM | 0.54% of 370,000 active;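 active = inhibition exceeding the mean over every tested compound plus 3 SD, cut at about 30% in these data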;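 also: 0% = plate median of compound wells and 100% = S159A mutant with DMSO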
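assay system = mABHD4 protein | compound dosing = single nominal dose of 8.92 µM, 0.89% DMSO final | read-out basis = percent inhibition of probe binding, normalized to plate controls | schedule = Enzyme–compound pre-incubation 45 min, then probe 60 min, both 25 °C | detection = fluorescence polarization, excitation 525 nm, emission 598 nm, BODIPY TMR filters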
PAFAH2 FP inh: PAFAH2 (human) inhibition; Q99487; recombinant PAFAH2, FP-rhodamine activity probe, fluorescence polarization; inhibition, % at 3.39 µM; 0.99% of 340,000 active; AID 492956;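 active = inhibition above the mean over all tested compounds plus 3 SD, cut at about 30% in these data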;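 also: inhibitors block probe labeling of enzyme so polarization drops; 0% = enzyme with DMSO and 100% = wells lacking PAFAH2 protein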
PAFAH1B3 FP inh: PAFAH1B3 (human) inhibition. recombinant PAFAH1B3, FP-rhodamine probe, fluorescence polarization. Q15102. 0.28% of 340,000 active. inhibition, % at 3.39 µM;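 active = inhibition above the screen-wide average of all tested compounds plus 3 SD, cut at about 25% in these data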;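 also: 0% = enzyme with DMSO only and 100% = wells lacking PAFAH1B3 protein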
PAFAH1B2 inh: blocks human PAF acetylhydrolase 1b catalytic subunit 2; recombinant PAFAH1B2, FP-rhodamine activity probe, fluorescence polarization; inhibition, % at 3.39 µM; 1.2% of 340,000 active; AID 492953;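 active = inhibition above the mean of all tested compounds plus 3 SD, cut at about 24% in these data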;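 also: 0% = enzyme with DMSO and 100% = wells lacking PAFAH1B2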
Target sequence (P68402 whole entry, looked up): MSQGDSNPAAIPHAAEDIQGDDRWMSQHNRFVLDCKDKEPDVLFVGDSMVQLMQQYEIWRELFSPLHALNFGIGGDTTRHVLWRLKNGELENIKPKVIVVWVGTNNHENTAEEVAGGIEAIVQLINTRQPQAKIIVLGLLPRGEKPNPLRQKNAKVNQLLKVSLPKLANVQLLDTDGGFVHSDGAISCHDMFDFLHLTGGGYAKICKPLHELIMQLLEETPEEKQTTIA
HTRA1 inh: blocks human HTRA1 serine peptidase. Q92743. recombinant HTRA1, FP-rhodamine activity-based probe, fluorescence polarization. inhibition, % at 5.96 µM. 0.5% of 340,000 active; in the data active = inhibition above about 36%;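 also: 0% = enzyme with DMSO and 100% = wells lacking enzyme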
pPAFAH FP inh: inhibitors of human plasma PAF acetylhydrolase (pPAFAH); Q13093; recombinant pPAFAH, FP-rhodamine probe fluorescence polarization; inhibition, % at 3.39 µM; 1.5% of 330,000 active; AID 463082;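 active = inhibition above the mean inhibition across the screen plus 3 SD, cut at about 25% in these data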;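 also: inhibitors block binding of the rhodamine activity-based probe so polarization drops; 0% = enzyme with DMSO and 100% = wells lacking pPAFAH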
Target sequence (Q13093 whole entry, looked up): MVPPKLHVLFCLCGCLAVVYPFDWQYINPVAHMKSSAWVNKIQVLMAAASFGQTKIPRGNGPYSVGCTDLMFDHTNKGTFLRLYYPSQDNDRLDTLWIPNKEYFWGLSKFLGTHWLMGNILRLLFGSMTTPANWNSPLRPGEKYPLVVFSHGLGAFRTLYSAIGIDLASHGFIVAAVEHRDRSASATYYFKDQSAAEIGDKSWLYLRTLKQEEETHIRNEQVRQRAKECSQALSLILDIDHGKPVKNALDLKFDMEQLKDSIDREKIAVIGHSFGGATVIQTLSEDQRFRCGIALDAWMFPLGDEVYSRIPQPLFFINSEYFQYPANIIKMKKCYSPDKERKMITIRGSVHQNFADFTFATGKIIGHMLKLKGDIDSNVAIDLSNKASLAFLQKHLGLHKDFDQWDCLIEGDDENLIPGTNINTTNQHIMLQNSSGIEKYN
PAFAH1B3 confirm: confirmation of human PAFAH1B3 inhibitors | recombinant PAFAH1B3, FP-Rh activity-based probe, fluorescence polarization | inhibition, % at 3.39 µM | shares compounds with PAFAH1B3 FP inh | 30% of 390 active;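 active = average inhibition over triplicate runs above the hit cutoff set in the earlier primary screen, cut at about 25% in these data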;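 also: 0% = enzyme with DMSO and 100% = wells lacking PAFAH1B3 protein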
HTRA1 conf: confirmation of human HTRA1 inhibitors; shares compounds with HTRA1 inh; recombinant HTRA1, FP-rhodamine activity-based probe, fluorescence polarization; inhibition, % at 5.96 µM; 66% of 1,600 active; AID 540248;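 active = mean inhibition over three repeats above a set limit taken from the earlier primary screen, cut at about 37% in these data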;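 also: 0% = HTRA1 with DMSO and 100% = wells lacking HTRA1; inhibitors block probe binding so polarization drops and inhibition rises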
ABHD4 confirm: confirmation of mouse ABHD4 inhibitors; shares compounds with ABHD4 inh; purified mABHD4, FP-Rh probe fluorescence polarization; inhibition, % at 8.92 µM; 55% of 1,800 active; AID 720658;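 active = mean inhibition across replicates above the hit cutoff set in the primary screen, cut at about 30% in these data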;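 also: 0% = wild-type ABHD4 with DMSO and 100% = catalytically dead S159A mutant with DMSO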
* = called active by the depositor. Only some compounds are listed: those with a hit (about 2.8% of all), similar ones and a draw of the others.

`CNc1ccc(Br)cc(C(=O)/C=C/c2ccc(OC)cc2OC)c1=O` gave ABHD4 inh 36.3*, PAFAH2 FP inh 13.1, PAFAH1B3 FP inh 17.5, PAFAH1B2 inh 2.0, HTRA1 inh 50.2*, pPAFAH FP inh 24.7*, HTRA1 conf 16.5 and ABHD4 confirm 30.1*.
`Oc1ccc(NCc2ccccc2OCc2ccccc2F)cc1` gave ABHD4 inh 49.0*, PAFAH2 FP inh 4.1, PAFAH1B3 FP inh 11.0, PAFAH1B2 inh 4.1, HTRA1 inh 62.5*, pPAFAH FP inh 31.4*, HTRA1 conf 21.5 and ABHD4 confirm 50.0*.
For CCc1ccc(-n2cc(-c3ccc([N+](=O)[O-])cc3)[nH]c2=S)cc1 the results were ABHD4 inh 0.3, PAFAH2 FP inh -5.7, PAFAH1B3 FP inh -18.4, PAFAH1B2 inh 0.0, HTRA1 inh 0.7 and pPAFAH FP inh -0.5.
O=C1NC(=Nc2ccccc2Cl)S/C1=C\c1cccc([N+](=O)[O-])c1O was read as ABHD4 inh 52.8*, PAFAH2 FP inh 49.8*, PAFAH1B3 FP inh 21.7, PAFAH1B2 inh 14.0, HTRA1 inh 55.0*, pPAFAH FP inh 33.8*, HTRA1 conf 57.5* and ABHD4 confirm 59.9*.
COC(=O)[C@@]12CCCCC3=C1N(CCC3)C(=O)[C@H]2CC(=O)N1CCC(c2ccccc2)CC1 was read as ABHD4 inh -3.1.
COc1ccc2[nH]c3c4c(ccc3c2c1)C(=O)C=CC4=O was read as ABHD4 inh 55.5*, PAFAH2 FP inh 16.4, PAFAH1B3 FP inh 37.0*, PAFAH1B2 inh 17.0, HTRA1 inh 79.6*, PAFAH1B3 confirm 17.4, HTRA1 conf 52.5* and ABHD4 confirm 51.4*.
Screening CCn1c2ccccc2c2cc(C=NNC(=O)c3ccoc3C)ccc21 returned ABHD4 inh -24.6.
`O=C1C(Cl)=C(Nc2ccc(O)cc2)C(=O)c2ccccc21` gave ABHD4 inh 41.0*, PAFAH2 FP inh 9.0, PAFAH1B3 FP inh 26.9*, PAFAH1B2 inh 13.4, HTRA1 inh 23.1, pPAFAH FP inh 0.7, PAFAH1B3 confirm 18.0 and ABHD4 confirm 54.0*.
O=C(NC1(O)C(=O)c2ccccc2C1=O)c1ccccc1 was read as ABHD4 inh 4.2, PAFAH2 FP inh 15.9, PAFAH1B3 FP inh 36.5*, PAFAH1B2 inh 9.2, HTRA1 inh 14.5, pPAFAH FP inh 2.5 and PAFAH1B3 confirm 37.2*.
O=C1C(Nc2ccc(O)cc2)=C/C(=N/S(=O)(=O)c2cccs2)c2ccccc21 was read as ABHD4 inh 72.8*, PAFAH2 FP inh 34.7*, PAFAH1B3 FP inh 64.0*, PAFAH1B2 inh 28.5*, HTRA1 inh 63.8*, HTRA1 conf 74.3* and ABHD4 confirm 81.3*.
Screening NC(=NC(=O)/C=C/c1ccccc1Br)N(CC#Cc1ccccc1)CC#Cc1ccccc1 returned ABHD4 inh -14.9.
`O=C(OC12CCCN(C1)/C(=C/c1ccncc1)C2)c1ccccc1` (stereo unspecified) gave ABHD4 inh 2.3.
CC1(C)CC(NC(=O)c2ccccc2)CC(C)(C)N1 was read as ABHD4 inh -1.4, PAFAH2 FP inh 0.1, PAFAH1B3 FP inh 7.1, PAFAH1B2 inh 1.6, HTRA1 inh 4.5 and pPAFAH FP inh 7.6.
`Cc1ccc(OCCOC(=O)c2sc(=S)n(C)c2C)cc1` gave ABHD4 inh -2.8, PAFAH2 FP inh 2.5, PAFAH1B3 FP inh -5.9, PAFAH1B2 inh 10.5, HTRA1 inh -14.7 and pPAFAH FP inh -0.5.
COC(=O)C1=C(C)NC(C)=C(C(=O)OC)C1c1cc2cc(C)ccc2[nH]c1=O was read as ABHD4 inh 3.2, PAFAH2 FP inh -3.4, PAFAH1B3 FP inh 7.4, PAFAH1B2 inh 3.8, HTRA1 inh -0.2 and pPAFAH FP inh -3.2.
For CCN(CC)c1ccc(/C=N/Nc2nc3ccccc3[nH]2)c(O)c1 the results were ABHD4 inh 30.9*, PAFAH2 FP inh 6.3, PAFAH1B3 FP inh 26.8*, PAFAH1B2 inh 12.6, HTRA1 inh 16.9, pPAFAH FP inh 19.3, PAFAH1B3 confirm 25.6* and ABHD4 confirm 80.1*.
Screening O=S(=O)(Nc1nc2ccccc2nc1NCCO)c1cccc(Cl)c1 returned ABHD4 inh 2.1, PAFAH2 FP inh 4.2, PAFAH1B3 FP inh 26.4*, PAFAH1B2 inh 9.4, HTRA1 inh 7.2, pPAFAH FP inh 10.5 and PAFAH1B3 confirm 9.9.
For O=C(N/N=C/c1ccc(O)c2ncccc12)c1cccc(Br)c1 the results were ABHD4 inh 8.8, PAFAH2 FP inh 12.9, PAFAH1B3 FP inh 25.7*, PAFAH1B2 inh 16.8, HTRA1 inh 67.1*, pPAFAH FP inh 26.6* and HTRA1 conf 59.1*.
Screening O=c1oc(-c2ccc(O)c(O)c2)cc2cc(O)cc(O)c12 returned ABHD4 inh 51.4*, PAFAH2 FP inh 8.5, PAFAH1B3 FP inh 28.5*, PAFAH1B2 inh 2.7, HTRA1 inh 55.5*, pPAFAH FP inh 9.8, PAFAH1B3 confirm 28.0*, HTRA1 conf 124.4* and ABHD4 confirm 36.2*.
Screening NC(Cc1ccc(O)cc1)C(=O)NN=Cc1ccccc1Cl (stereo unspecified) returned ABHD4 inh -4.5.
`COC(=O)[C@]12C[C@H](CC(=O)NCc3ccc(C)o3)C(=O)N(Cc3ccc(Cl)cc3Cl)C1=C[C@H](COCc1ccccc1)O[C@@H]2C` gave ABHD4 inh -10.2.
For O=C(O)c1ccc(NC2=C/C(=N/S(=O)(=O)c3cccs3)c3ccccc3C2=O)cc1 the results were ABHD4 inh 36.9*, HTRA1 inh 41.9*, HTRA1 conf 45.5* and ABHD4 confirm 78.4*.
Screening CCOc1cc(CNc2ccc(N3CCN(C(C)=O)CC3)cc2)cc(Br)c1OC returned ABHD4 inh 14.3, PAFAH2 FP inh -0.2, PAFAH1B3 FP inh -2.7, PAFAH1B2 inh 7.3, HTRA1 inh 27.4 and pPAFAH FP inh 15.5.
For O=Nc1c(O)c2ccccc2c2ccccc12 the results were ABHD4 inh 50.6*, PAFAH2 FP inh 12.1, PAFAH1B3 FP inh 93.9*, PAFAH1B2 inh 10.9, HTRA1 inh 61.5*, pPAFAH FP inh 14.7, PAFAH1B3 confirm 66.3*, HTRA1 conf 78.1* and ABHD4 confirm 57.9*.

Bioassay records: PubChem, The Scripps Research Institute Molecular Screening Center
